Activity calls are given as the source filed them. The calls are words filed in the database; no cut-off is given here.
How the values were obtained:
Mus musculus = test: Toxicity in nu/nu mouse xenografted with human EOL-1 cells assessed as change in body weight at 25 to 100 mg/kg/day, ip; format: organism-based; details: in vivo
How it was run: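 Female nu/nu mice, 6 weeks old, implanted subcutaneously in the right flank with 5 million EOL-1 cells in PBS/Matrigel 1:1. At tumour size 200–400 mm³, mice randomised into groups of 6 and given daily IP doses of 25, 50 or 100 mg/kg in 0.5% methylcellulose/0.4% Tween80, or vehicle, for 14 days. Body weight measured daily and normalised to initial weight; mean ± SEM.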

EOL1 [1] = test: Antitumor activity against human EOL-1 cells xenografted in nu/nu mouse assessed as tumor growth inhibition at 50 mg/kg/day, ip; format: functional; details: read-out: TGI
How it was run: (§1)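 Female nu/nu mice (6 weeks) given subcutaneous right-flank injection of 5 million EOL-1 cells in PBS/Matrigel 1:1. At 200–400 mm3 tumors, randomized to groups of 6 and dosed daily i.p. for 14 days at 25, 50 or 100 mg/kg/d in 0.5% methylcellulose/0.4% Tween80. Tumor volume = W²×L/2, measured daily.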

[2] = molecular target: T1, Platelet-derived growth factor receptor alpha (Homo sapiens, UniProt P16234); details: NCI-H1703, 1 uM
[3] = molecular target: T1, Platelet-derived growth factor receptor alpha; details: NCI-H1703, 1 uM; remark: listed apart in the source
EOL1 [4] = test: Antiproliferative activity against human EOL-1 cells after 72 hrs by CellTiter-Glo or CCK-8 assay; format: functional; details: EOL1, 72 h
How it was run: (§2)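 Cells in RPMI 1640 with 10% FBS at 37 °C, 5% CO2, seeded at 1–3 × 10^4 cells/mL with serial compound dilutions for 72 h. Viability read by CellTiter-Glo luminescence or CCK-8 absorbance (450/655 nm), normalized to DMSO control.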

[5] = molecular target: T1, Platelet-derived growth factor receptor alpha; details: 100 nM
[6] = Tmax in Sprague-Dawley rat at 10 mg/kg, po; format: ADME, organism-based; details: in vivo
How it was run: (§3)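 Male Sprague-Dawley rats, 6–8 weeks old and fasted overnight, dosed IV at 1 mg/kg or PO at 10 mg/kg. Formulation was 5% DMSO/40% PEG400/55% saline (1 mg/mL). Jugular blood collected on heparin from 1 min to 8 h (IV) or 5 min to 24 h (PO). Plasma separated by centrifugation at 2–8 °C and stored at −80 °C.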

[7] = Oral bioavailability in Sprague-Dawley rat at 10 mg/kg; format: ADME, organism-based; details: in vivo; how it was run: as §3
[8] = Tmax in Sprague-Dawley rat at 1 mg/kg, iv; format: ADME, organism-based; details: in vivo; how it was run: as §3
[9] = molecular target: T1, Platelet-derived growth factor receptor alpha; details: 1 uM
EOL1 [10] = test: Antitumor activity against human EOL-1 cells xenografted in nu/nu mouse assessed as tumor growth inhibition at 25 mg/kg/day, ip; format: functional; details: read-out: TGI; how it was run: as §1
[11] = molecular target: T1, Platelet-derived growth factor receptor alpha; details: NCI-H1703, 1 uM; remark: listed apart in the source
EOL1 [12] = test: Antitumor activity against human EOL-1 cells xenografted in nu/nu mouse assessed as tumor growth inhibition at 100 mg/kg/day, ip; format: functional; details: read-out: TGI; how it was run: as §1
[13] = molecular target: T1, Platelet-derived growth factor receptor alpha; details: 1 uM; remark: listed apart in the source
[14] = Cmax in Sprague-Dawley rat at 10 mg/kg, po; format: ADME, organism-based; design: dose 10 mg/kg, route oral; details: in vivo; how it was run: as §3
[15] = AUC (0 to t) in Sprague-Dawley rat at 10 mg/kg, po; format: ADME, organism-based; details: in vivo
How it was run: (§4)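 Male Sprague-Dawley rats (6–8 weeks) fasted overnight, dosed IV or orally; compound dissolved in 5% DMSO/40% PEG400/55% saline (dosing solution 1 mg/mL). Blood (~0.2 mL) from jugular vein into heparin; IV sampling 1 min–8 h, oral 5 min–24 h. Plasma separated by centrifugation at 2–8 °C, stored at −80 °C until analysis.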

NCI-H1703 [16] = test: Antiproliferative activity against human NCI-H1703 cells after 72 hrs by CellTiter-Glo or CCK-8 assay; format: functional; details: NCI-H1703, 72 h; how it was run: as §2
[17] = AUC (0 to infinity) in Sprague-Dawley rat at 10 mg/kg, po; format: ADME, organism-based; design: dose 10 mg/kg, route oral, time infinity; details: in vivo; how it was run: as §4
NCI-H1703 [18] = test: Antiproliferative activity against human NCI-H1703 cells after 72 hrs in presence of PDGF-AA by CellTiter-Glo or CCK-8 assay; format: functional; details: NCI-H1703, 72 h; how it was run: as §2
[19] = Cmax in Sprague-Dawley rat at 1 mg/kg, iv; format: ADME, organism-based; design: dose 1 mg/kg, route intravenous; details: in vivo; how it was run: as §3
[20] = AUC (0 to t) in Sprague-Dawley rat at 1 mg/kg, iv; format: ADME, organism-based; details: in vivo; how it was run: as §4
[21] = AUC (0 to infinity) in Sprague-Dawley rat at 1 mg/kg, iv; format: ADME, organism-based; design: dose 1 mg/kg, time infinity, route intravenous; details: in vivo; how it was run: as §4
[22] = Cytotoxicity against mouse BA/F3 cells after 72 hrs by CellTiter-Glo or CCK-8 assay; format: cell-based, BaF3
How it was run: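 Parental BaF3 or IL-3-independent TEL-kinase BaF3 lines, made by retroviral infection and puromycin selection, grown in RPMI 1640 with 10% FBS. Cells seeded at 1–3 × 10^4 cells/mL with serial compound concentrations for 72 h. Viability read by CellTiter-Glo luminescence or CCK-8 absorbance at 450/655 nm and normalised to DMSO. GI50 obtained by triplicate testing with linear regression. Selectivity is the ratio of the two GI50 values.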

T1 sequence (P16234 whole entry): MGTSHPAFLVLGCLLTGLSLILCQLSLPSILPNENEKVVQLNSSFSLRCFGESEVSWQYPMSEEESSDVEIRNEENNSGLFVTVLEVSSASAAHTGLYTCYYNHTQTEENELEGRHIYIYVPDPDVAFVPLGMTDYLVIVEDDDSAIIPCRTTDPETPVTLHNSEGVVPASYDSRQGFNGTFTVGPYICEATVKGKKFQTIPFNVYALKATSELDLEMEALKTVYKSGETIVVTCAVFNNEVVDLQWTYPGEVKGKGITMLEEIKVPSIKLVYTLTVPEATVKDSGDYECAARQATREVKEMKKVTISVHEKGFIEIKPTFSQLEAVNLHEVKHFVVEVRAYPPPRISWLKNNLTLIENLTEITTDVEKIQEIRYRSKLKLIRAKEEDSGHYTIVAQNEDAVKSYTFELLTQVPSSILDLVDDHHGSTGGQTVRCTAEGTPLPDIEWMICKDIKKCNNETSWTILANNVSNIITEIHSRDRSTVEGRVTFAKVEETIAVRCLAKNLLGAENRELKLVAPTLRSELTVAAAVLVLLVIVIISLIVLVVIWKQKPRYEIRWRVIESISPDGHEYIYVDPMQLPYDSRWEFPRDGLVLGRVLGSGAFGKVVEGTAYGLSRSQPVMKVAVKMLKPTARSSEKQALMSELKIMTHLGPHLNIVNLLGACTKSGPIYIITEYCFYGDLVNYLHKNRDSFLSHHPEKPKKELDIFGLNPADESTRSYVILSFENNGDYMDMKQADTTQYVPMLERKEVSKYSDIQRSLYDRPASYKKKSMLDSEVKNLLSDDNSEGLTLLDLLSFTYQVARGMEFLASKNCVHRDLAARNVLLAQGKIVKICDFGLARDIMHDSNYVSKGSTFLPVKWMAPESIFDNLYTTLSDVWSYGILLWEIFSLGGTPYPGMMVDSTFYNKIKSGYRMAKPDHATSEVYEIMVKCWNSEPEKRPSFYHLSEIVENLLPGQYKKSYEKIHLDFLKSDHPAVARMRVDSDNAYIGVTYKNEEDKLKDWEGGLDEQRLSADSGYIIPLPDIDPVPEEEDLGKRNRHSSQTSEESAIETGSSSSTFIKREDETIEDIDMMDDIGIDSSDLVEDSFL

Cc1ccc(NC(=O)c2ccc(CN3CCN(C)CC3)cc2)cc1Nc1nccc(-c2cccnc2)n1 [IMATINIB]
Activity (Mus musculus): Toxic
inhibition in vivo at 50 mg/kg/day (EOL1 [1]): 100%
inhibition [2]: Active
inhibition [3]: Active
GI50 (EOL1 [4]): < 1 nM
inhibition [5]: inactive
Tmax [6]: 6.67 h
bioavailability [7]: 76.5%
Tmax [8]: 1.02 min
inhibition [9]: Active
inhibition in vivo at 25 mg/kg/day (EOL1 [10]): 99.9%
inhibition [11]: Active
inhibition in vivo at 100 mg/kg/day (EOL1 [12]): 100%
inhibition [13]: Active
Cmax [14]: 531 ng/mL
AUC(0-t) [15]: 6460 ng·h/mL
GI50 (NCI-H1703 [16]): 2100 nM
AUC(0-inf) [17]: 6650 ng·h/mL
GI50 (NCI-H1703 [18]): 230 nM
Cmax [19]: 547 ng/mL
AUC(0-t) [20]: 856 ng·h/mL
AUC(0-inf) [21]: 869 ng·h/mL
GI50 at 72 h [22]: > 10000 nM

— ChEMBL document CHEMBL4229344 (Eur J Med Chem, 2018)
